The nature of data set [1]: Metabolic stability in mouse liver microsomes assessed as half life. The data set is classed as ADME, Microsome. On the technique in general: Liver microsomes are a subcellular fraction often used to study metabolism.
Data set [2] is described as follows: Metabolic stability in mouse hepatic microsomes at 1 uM after 30 mins at 37 degC. Conditions: liver microsomes.
Data set [3] is described as follows: Metabolic stability in human hepatic microsomes at 1 uM after 30 mins at 37 degC. The class given is ADME. Conditions: liver microsomes, read-out: Stability. A digest of the protocol: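 Compound at 1 μM preincubated 10 min at 37 °C in potassium phosphate buffer pH 7.4 with 0.5 mg/mL human or mouse hepatic microsomes; NADP/G6P/G6P-DH cofactor mix added; samples at 0 and 30 min analysed by LC-MS/MS (MRM, verapamil internal standard); % remaining = area 30 min/area 0 min × 100.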

A short description of data set [4]: Half life in CD1 mouse at 15 mg/kg, po. Particulars: in vivo. Also noted: dose 15 mg/kg, route oral. The class given is ADME, organism-based. In short, it runs like this: (§1)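 Mice dosed orally by gavage at 15 mg/kg, compound in water at 3 mg/mL of the base; iv comparison dose 5 mg/kg in normal saline; 27-30 animals per group; plasma from serial blood samples, protein-precipitated, kept at -80 °C, quantified by LC/MS/MS.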

Data set [5] deals with Mus musculus. The data set can be described thus: Volume of distribution at steady state in CD1 mouse at 5 mg/kg, iv. Particulars: in vivo.
Data set [6] in a line: AUC (0 to 24 hrs) in CD1 mouse at 5 mg/kg, iv. The data set is classed as ADME, organism-based. Also noted: time < 24 hr, dose 5 mg/kg, route intravenous. Particulars: plasma. In short, it runs like this: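 Mice given single iv dose of 5 mg/kg, compound in normal saline at 1 mg/mL as rapid bolus; 27-30 animals per group; blood sampled at several times after dosing, plasma separated by centrifugation, proteins precipitated, stored -80 °C, analysed by LC/MS/MS (ESI).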

A short description of data set [7]: Clearance in CD1 mouse at 5 mg/kg, iv. Particulars: in vivo.
Data set [8] is described as follows: Oral bioavailability in CD1 mouse at 15 mg/kg. The data set is classed as ADME, organism-based. Particulars: in vivo. A digest of the protocol: as §1
A short description of data set [9]: AUC (0 to infinity) in CD1 mouse at 5 mg/kg, iv. The data set is classed as ADME, organism-based. Conditions: plasma. Further details: time infinity, dose 5 mg/kg, route intravenous.
A short description of the next data set: in vitro. Conditions: human, liver microsomes.
The species entered for data set [10] is Mus musculus. The data set can be described thus: Hepatic blood flow in mouse. The data set is classed as ADME, organism-based, Liver.

The results in this text go back to ChEMBL document CHEMBL1156799, “Synthesis and biological evaluation of N-hydroxyphenylacrylamides and N-hydroxypyridin-2-ylacrylamides as novel histone deacetylase inhibitors” (J Med Chem, 2010).

Consider `O=C(/C=C/c1ccc2c(c1)nc(CCc1ccccc1)n2CCN1CCCC1)NO`, for which the half-life in data set [1] came to 0.05 h.
As for `CN1CCN(c2ccc(C(=O)/C=C/c3ccc(/C=C/C(=O)NO)cc3)cc2)CC1`, the values for the remaining at 0.5 h, 1 µM in data set [2] and in data set [3] were 9.1% and 33%, respectively.
In data set [4], `CN1CCN(Cc2ccc(C(=O)/C=C/c3cccc(/C=C/C(=O)NO)n3)cc2)CC1` gave a half-life of 7.3 h. This compound returned a volume of distribution (Vdss) in the data set with Mus musculus [5] of 16.07 L/kg. In data set [6], this compound showed an AUC(0-t) at 24 h of 2520 ng·h/mL. Moreover, the clearance in [7] was determined as 29.2 mL/min/kg. The remaining at 0.5 h, 1 µM in [2] was 46%; in [3], 51%. The bioavailability in data set [8] worked out at 2.6%.
On to `O=C(/C=C/c1cccc(/C=C/C(=O)c2ccccc2)c1)NO`, for which the remaining at 0.5 h, 1 µM in data set [2] amounted to 6%; in [3], 9%.
In [4], `CN1CCN(Cc2ccccc2C(=O)/C=C/c2ccc(/C=C/C(=O)NO)nc2)CC1` gave a half-life of 5.55 h. In the data set with Mus musculus [5], the Vdss was determined as 11.7 L/kg. Moreover, the total exposure AUC(0-inf) in data set [9] came to 1490 ng·h/mL. Further, the clearance in data set [7] stood at 55.8 mL/min/kg. Besides, the remaining at 0.5 h, 1 µM was 53% in [2] and 93% in data set [3]. In data set [8], this compound registered a bioavailability of 4.5%.
In the case of `CN1CCN(Cc2ccc(C(=O)/C=C/c3cccc(/C=C/C(=O)NO)c3)cc2)CC1`, the remaining at 0.5 h, 1 µM was found to be 33% in [2] and 44% in data set [3].
For `O=C(/C=C/c1cccc(/C=C/C(=O)c2ccccc2)n1)NO` the same measures were 11% and 38%.
As to `CN1CCN(c2ccccc2C(=O)/C=C/c2ccc(/C=C/C(=O)NO)cc2)CC1`, the half-life in [4] is 2 h. Also, the distribution volume (Vdss) in the data set with Mus musculus [5] was determined as 5.4 L/kg. Further, the AUC(0-inf) in [9] stood at 698 ng·h/mL. The clearance in data set [7] is 119 mL/min/kg. The remaining at 0.5 h, 1 µM in data set [2] is 34%; in [3] it was 38%. The bioavailability in data set [8] worked out at 18.1%.
On to `CN1CCN(Cc2cccc(C(=O)/C=C/c3cccc(/C=C/C(=O)NO)n3)c2)CC1`, for which the remaining at 0.5 h, 1 µM in data set [2] came to 40%; in [3], 45%.
Turning to `CN1CCN(c2ccc(C(=O)/C=C/c3cccc(/C=C/C(=O)NO)n3)cc2)CC1`, the remaining at 0.5 h, 1 µM in [2] amounted to 19%; in [3], 35%.
Regarding `CN1CCN(Cc2cccc(C(=O)/C=C/c3ccc(/C=C/C(=O)NO)nc3)c2)CC1`, the half-life in data set [4] is 6.7 h. The same compound yielded a Vdss in the data set on Mus musculus [5] of 28.4 L/kg. This compound also yielded an area under the curve AUC(0-inf) in data set [9] of 736 ng·h/mL. Moreover, the clearance in [7] came to 113 mL/min/kg. The remaining at 0.5 h, 1 µM in data set [2] is 46%; in data set [3], 32%. The compound also had a bioavailability in data set [8] of 3.9%.
As to `CN1CCN(c2ccc(C(=O)/C=C/c3ccc(/C=C/C(=O)NO)nc3)cc2)CC1`, the remaining at 0.5 h, 1 µM amounted to 3.8% in data set [2] and 43% in data set [3].
The corresponding values for `CN1CCN(Cc2ccc(C(=O)/C=C/c3ccc(/C=C/C(=O)NO)cc3)cc2)CC1` are 17% and 61%.
For `CN1CCN(Cc2cccc(C(=O)/C=C/c3cccc(/C=C/C(=O)NO)c3)c2)CC1` the same measures were 25% and 39%.
As for `CN1CCN(c2cccc(C(=O)/C=C/c3ccc(/C=C/C(=O)NO)cc3)c2)CC1`, the remaining at 0.5 h, 1 µM in data set [2] turned out to be 6.2%; in data set [3], 44%.
The corresponding values for `CN1CCN(Cc2cccc(C(=O)/C=C/c3ccc(/C=C/C(=O)NO)cc3)c2)CC1` are 17% and 23%.
`CN1CCN(Cc2ccc(C(=O)/C=C/c3ccc(/C=C/C(=O)NO)nc3)cc2)CC1`: in data set [4], the half-life was 9.7 h. The same compound displayed a Vdss in the data set on Mus musculus [5] of 31.9 L/kg. Also, in [9], the area under the curve AUC(0-inf) is 1050 ng·h/mL. Besides, the clearance in data set [7] came out at 79.2 mL/min/kg. The values for the remaining at 0.5 h, 1 µM in [2] and in data set [3] were 56% and 47%, respectively. In addition, the bioavailability in [8] was found to be 5.5%.
For `CN1CCN(c2ccccc2C(=O)/C=C/c2cccc(/C=C/C(=O)NO)c2)CC1`, the remaining at 0.5 h, 1 µM in data set [2] is 44%; in [3], 62%.
In the case of `CN1CCN(c2cccc(C(=O)/C=C/c3ccc(/C=C/C(=O)NO)nc3)c2)CC1`, the remaining at 0.5 h, 1 µM in data set [2] was 20%; in data set [3], 41%.
On to `CN1CCN(c2cccc(C(=O)/C=C/c3cccc(/C=C/C(=O)NO)n3)c2)CC1`, for which, in [4], the half-life was 8.5 h. This compound also gave a Vdss in the data set with Mus musculus [5] of 18.3 L/kg. The compound further showed an AUC(0-inf) in data set [9] of 1510 ng·h/mL. This compound came in with a clearance in data set [7] of 55.3 mL/min/kg. Further, the remaining at 0.5 h, 1 µM in data set [2] was 29%; in [3], 35%. This compound also gave a bioavailability in data set [8] of 2%.
For the compound `O=C(/C=C/c1cc(/C=C/C(=O)c2ccccc2)ccn1)NO`, the remaining at 0.5 h, 1 µM was 14% in data set [2] and 16% in [3].
On to `CN1CCN(c2cccc(C(=O)/C=C/c3cccc(/C=C/C(=O)NO)c3)c2)CC1`, for which the remaining at 0.5 h, 1 µM in data set [2] amounted to 7.2%; in [3], 55%.
For `O=C(/C=C/c1ccc(/C=C/C(=O)c2ccccc2)cc1)NO` the same measures were 2% and 5%.
Turning to `CN1CCN(c2ccccc2C(=O)/C=C/c2cccc(/C=C/C(=O)NO)n2)CC1`, the half-life in data set [4] was 8.6 h. The compound also displayed a distribution volume (Vdss) in the data set with Mus musculus [5] of 13.9 L/kg. This compound showed an AUC(0-inf) in data set [9] of 1900 ng·h/mL. Moreover, the clearance in data set [7] amounted to 44 mL/min/kg. In addition, the figures for the remaining at 0.5 h, 1 µM in [2] and in data set [3] were 57% and 58%, respectively. Further, the bioavailability in data set [8] stood at 2.9%.
In data set [4], `CN1CCN(Cc2ccccc2C(=O)/C=C/c2cccc(/C=C/C(=O)NO)c2)CC1` showed a half-life of 8.27 h. The Vdss in the data set with Mus musculus [5] came out at 20.1 L/kg. This compound also registered an area under the curve AUC(0-inf) in data set [9] of 849 ng·h/mL. The same compound yielded a clearance in data set [7] of 98 mL/min/kg. Moreover, the remaining at 0.5 h, 1 µM was 35% in data set [2] and 62% in [3]. In [8], this compound returned a bioavailability of 3.1%.
On to `O=C(/C=C/c1ccc(/C=C/C(=O)c2ccccc2)cn1)NO`, for which the remaining at 0.5 h, 1 µM amounted to 6% in [2] and 14% in data set [3].
For `CN1CCN(c2ccccc2C(=O)/C=C/c2ccc(/C=C/C(=O)NO)nc2)CC1`, the half-life in [4] was 2.3 h. Besides, the volume of distribution (Vdss) in the data set with Mus musculus [5] was 2.1 L/kg. In data set [9], this compound yielded an AUC(0-inf) of 1400 ng·h/mL. In data set [7], this compound returned a clearance of 59.7 mL/min/kg. In addition, the remaining at 0.5 h, 1 µM worked out at 61% in [2] and 65% in data set [3]. In addition, the bioavailability in [8] stood at 6.3%.
With `CN1CCN(Cc2ccccc2C(=O)/C=C/c2ccc(/C=C/C(=O)NO)cc2)CC1`, the remaining at 0.5 h, 1 µM came out at 4.2% in [2] and 56% in [3].
Turning to `CN1CCN(c2ccc(C(=O)/C=C/c3cccc(/C=C/C(=O)NO)c3)cc2)CC1`, the values for the remaining at 0.5 h, 1 µM in data set [2] and in [3] were 5.9% and 40%, respectively.
Turning to `CN1CCN(Cc2ccccc2C(=O)/C=C/c2cccc(/C=C/C(=O)NO)n2)CC1`, the results for the remaining at 0.5 h, 1 µM in data set [2] and in data set [3] were 40% and 67%, respectively.
For `O=C(/C=C/c1cccc(S(=O)(=O)Nc2ccccc2)c1)NO` [BELINOSTAT], the half-life in [4] was 1.21 h. Moreover, the Vdss with Mus musculus [5] came out at 5.03 L/kg. For the same compound, the total exposure AUC(0-inf) in [9] worked out at 431 ng·h/mL. Also, the clearance in data set [7] came to 193 mL/min/kg. In [8], this compound showed a bioavailability of 6.66%.
Compound `Cc1[nH]c2ccccc2c1CCNCc1ccc(/C=C/C(=O)NO)cc1` [PANOBINOSTAT] gave a half-life in data set [4] of 1.37 h. The volume of distribution (Vdss) in the data set with Mus musculus [5] was determined as 15.1 L/kg. In data set [9], this compound gave an area under the curve AUC(0-inf) of 273 ng·h/mL. In data set [7], this compound had a clearance of 305 mL/min/kg. The bioavailability in data set [8] worked out at 4.6%.
`O=C(CCCCCCC(=O)Nc1ccccc1)NO` [VORINOSTAT]: the figures for the half-life (in [4]; in “in vitro”; in [1]) were 0.5 h, 1 h and 0.467 h, respectively. In the data set on Mus musculus [5], the Vdss was found to be 1.2 L/kg. In data set [9], this compound had an AUC(0-inf) of 657 ng·h/mL. The LBF in the data set filed under Mus musculus [10] was found to be 90 mL/min/kg. Besides, the clearance in data set [7] stood at 127 mL/min/kg. The bioavailability in data set [8] was 12.1%.

One may read the half-life as the time in which the quantity being followed falls by half. A word on the Vdss: it is the apparent volume that relates the amount in the body to the concentration in plasma or blood. The low end stands for confinement near the circulation, the high end for extensive tissue distribution. Broadly, the AUC(0-t) is exposure summed from dosing to a finite time, without extrapolation to infinity. A low value points to low exposure. For orientation: clearance means a measure of how efficiently the substance is removed, as volume per time. Lower therefore signals a low capacity for elimination. The bioavailability is dose-corrected exposure relative to a reference, in per cent. One may read the AUC(0-inf) as total exposure, with the tail of the curve extrapolated. Low values mean low exposure, high ones high exposure.
